In ChEMBL document CHEMBL1177643, “Synthesis, DNA-binding ability and anticancer activity of benzothiazole/benzoxazole-pyrrolo[2,1-c][1,4]benzodiazepine conjugates” (Bioorg Med Chem, 2010):

Key:
Assay type in all cases: functional
CCRF-CEM = assay: Growth inhibition of human CCRF-CEM cells after 48 hrs by sulforhodamine B assay
Method in brief: (§1)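 Dose–response in each cell line over at least five concentrations at 10-fold dilutions, with 48 h continuous exposure and sulforhodamine B read-out.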

HL-60 = assay: Growth inhibition of human HL-60(TB) cells after 48 hrs by sulforhodamine B assay; conditions: HL-60, 48 h
Method in brief: (§2)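 Panel of 60 human cancer cell lines; for each compound, dose–response curves per cell line measured at a minimum of five concentrations at 10-fold dilutions. Cells exposed continuously to drug for 48 h, and growth was read out by sulforhodamine B staining.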

K562 = assay: Growth inhibition of human K562 cells after 48 hrs by sulforhodamine B assay; conditions: K562, 48 h; method in brief: as §2
MOLT-4 = assay: Growth inhibition of human MOLT4 cells after 48 hrs by sulforhodamine B assay; conditions: MOLT-4, 48 h; method in brief: as §2
[1] = Growth inhibition of human […] cells after 48 hrs by sulforhodamine B assay; method in brief: as §2
SR = assay: Growth inhibition of human SR cells after 48 hrs by sulforhodamine B assay; method in brief: as §2
A549 = assay: Growth inhibition of human A549 cells after 48 hrs by sulforhodamine B assay; conditions: A549, 48 h; method in brief: as §1
EKVX = assay: Growth inhibition of human EKVX cells after 48 hrs by sulforhodamine B assay; method in brief: as §1
HOP-62 = assay: Growth inhibition of human HOP62 cells after 48 hrs by sulforhodamine B assay; conditions: HOP-62, 48 h; method in brief: as §2
HOP-92 = assay: Growth inhibition of human HOP92 cells after 48 hrs by sulforhodamine B assay; conditions: HOP-92, 48 h; method in brief: as §2
NCI-H322M = assay: Growth inhibition of human NCI-H322M cells after 48 hrs by sulforhodamine B assay; method in brief: as §2
NCI-H522 = assay: Growth inhibition of human NCI-H522 cells after 48 hrs by sulforhodamine B assay; conditions: NCI-H522, 48 h; method in brief: as §2
COLO 205 = assay: Growth inhibition of human COLO205 cells after 48 hrs by sulforhodamine B assay; conditions: COLO 205, 48 h; method in brief: as §1
HCC 2998 = assay: Growth inhibition of human HCC2998 cells after 48 hrs by sulforhodamine B assay; conditions: HCC 2998, 48 h; method in brief: as §2
HCT-116 = assay: Growth inhibition of human HCT116 cells after 48 hrs by sulforhodamine B assay; conditions: HCT-116, 48 h; method in brief: as §2
HCT-15 = assay: Growth inhibition of human HCT15 cells after 48 hrs by sulforhodamine B assay; conditions: HCT-15, 48 h; method in brief: as §2
SW-620 = assay: Growth inhibition of human SW620 cells after 48 hrs by sulforhodamine B assay; conditions: SW-620, 48 h; method in brief: as §2
SF-268 = assay: Growth inhibition of human SF268 cells after 48 hrs by sulforhodamine B assay; conditions: SF-268, 48 h; method in brief: as §2
SF-539 = assay: Growth inhibition of human SF539 cells after 48 hrs by sulforhodamine B assay; conditions: SF-539, 48 h; method in brief: as §2
SNB-75 = assay: Growth inhibition of human SNB75 cells after 48 hrs by sulforhodamine B assay; conditions: SNB-75, 48 h; method in brief: as §2
LOX IMVI = assay: Growth inhibition of human LOXIMVI cells after 48 hrs by sulforhodamine B assay; method in brief: as §2
Malme-3M = assay: Growth inhibition of human MALME-3M cells after 48 hrs by sulforhodamine B assay; method in brief: as §2
M14 = assay: Growth inhibition of human M14 cells after 48 hrs by sulforhodamine B assay; conditions: M14, 48 h; method in brief: as §2
SK-MEL-5 = assay: Growth inhibition of human SK-MEL-5 cells after 48 hrs by sulforhodamine B assay; conditions: SK-MEL-5, 48 h; method in brief: as §2
UACC-257 = assay: Growth inhibition of human UACC257 cells after 48 hrs by sulforhodamine B assay; conditions: UACC-257, 48 h; method in brief: as §2
UACC-62 = assay: Growth inhibition of human UACC62 cells after 48 hrs by sulforhodamine B assay; conditions: UACC-62, 48 h; method in brief: as §2
OVCAR-3 = assay: Growth inhibition of human OVCAR-3 cells after 48 hrs by sulforhodamine B assay; conditions: OVCAR-3, 48 h; method in brief: as §2
OVCAR-4 = assay: Growth inhibition of human OVCAR4 cells after 48 hrs by sulforhodamine B assay; conditions: OVCAR-4, 48 h; method in brief: as §2
OVCAR-5 = assay: Growth inhibition of human OVCAR5 cells after 48 hrs by sulforhodamine B assay; conditions: OVCAR-5, 48 h; method in brief: as §2
OVCAR-8 = assay: Growth inhibition of human OVCAR8 cells after 48 hrs by sulforhodamine B assay; conditions: OVCAR-8, 48 h; method in brief: as §2
SK-OV-3 = assay: Growth inhibition of human SKOV3 cells after 48 hrs by sulforhodamine B assay; conditions: SK-OV-3, 48 h; method in brief: as §2
ACHN = assay: Growth inhibition of human ACHN cells after 48 hrs by sulforhodamine B assay; method in brief: as §1
CAKI-1 = assay: Growth inhibition of human Caki1 cells after 48 hrs by sulforhodamine B assay; conditions: CAKI-1, 48 h; method in brief: as §1
RXF 393 = assay: Growth inhibition of human RXF393 cells after 48 hrs by sulforhodamine B assay; conditions: RXF 393, 48 h; method in brief: as §2
SN12C = assay: Growth inhibition of human SN12C cells after 48 hrs by sulforhodamine B assay; method in brief: as §2
NCI/ADR-RES = assay: Growth inhibition of human NCI/ADR-RES cells after 48 hrs by sulforhodamine B assay; method in brief: as §2
MDA-MB-231 = assay: Growth inhibition of human MDA-MB-231 cells after 48 hrs by sulforhodamine B assay; conditions: MDA-MB-231, 48 h; method in brief: as §2
Hs-578T = assay: Growth inhibition of human Hs 578T cells after 48 hrs by sulforhodamine B assay; method in brief: as §2
BT-549 = assay: Growth inhibition of human BT549 cells after 48 hrs by sulforhodamine B assay; conditions: BT-549, 48 h; method in brief: as §1
T47D = assay: Growth inhibition of human T47D cells after 48 hrs by sulforhodamine B assay; method in brief: as §2
A-375 [2] = assay: Cell cycle arrest in human A375 cells assessed as accumulation at G0 phase at 2 uM after 24 hrs using propidium iodide staining by flow cytometry
Method in brief: (§3)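 A375 cells (5×10^5) grown 24 h, then exposed to compound 24 h (DMSO control). Trypsin–EDTA harvest, fixed in ice-cold 70% ethanol at 4 °C 30 min, RNase A 37 °C 30 min, propidium iodide staining. DNA content measured by flow cytometry on 20,000 events, gated as sub-G1/G0, G1, S and G2/M.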

A-375 [3] = assay: Cell cycle arrest in human A375 cells assessed as accumulation at G1 phase at 2 uM after 24 hrs using propidium iodide staining by flow cytometry; method in brief: as §3
A-375 [4] = assay: Cell cycle arrest in human A375 cells assessed as accumulation at S phase at 2 uM after 24 hrs using propidium iodide staining by flow cytometry; method in brief: as §3
A-375 [5] = assay: Cell cycle arrest in human A375 cells assessed as accumulation at G2/M phase at 2 uM after 24 hrs using propidium iodide staining by flow cytometry; method in brief: as §3
A-375 [6] = assay: Cell cycle arrest in human A375 cells assessed as accumulation at G0/G1 phase at 2 uM after 24 hrs using propidium iodide staining by flow cytometry; method in brief: as §3

## COc1cc2c(cc1OCCCCC(=O)Nc1ccc(-c3nc4ccccc4s3)cc1)N=C[C@@H]1CCCN1C2=O
CCRF-CEM
  GI50: 1200 nM
HL-60
  GI50: 1780 nM
K562
  GI50: 1740 nM
MOLT-4
  GI50: 1620 nM
[1]
  GI50: 1450 nM
SR
  GI50: 550 nM
A549
  GI50: 3390 nM
EKVX
  GI50: 2450 nM
HOP-62
  GI50: 2450 nM
HOP-92
  GI50: 1740 nM
NCI-H322M
  GI50: 2820 nM
NCI-H522
  GI50: 977 nM
COLO 205
  GI50: 1700 nM
HCC 2998
  GI50: 1580 nM
HCT-116
  GI50: 1860 nM
HCT-15
  GI50: 2820 nM
SW-620
  GI50: 1620 nM
SF-268
  GI50: 2040 nM
SF-539
  GI50: 1580 nM
SNB-75
  GI50: 1820 nM
LOX IMVI
  GI50: 1550 nM
Malme-3M
  GI50: 1910 nM
M14
  GI50: 1550 nM
SK-MEL-5
  GI50: 1780 nM
UACC-257
  GI50: 1740 nM
UACC-62
  GI50: 1740 nM
OVCAR-3
  GI50: 1860 nM
OVCAR-4
  GI50: 2820 nM
OVCAR-5
  GI50: 3550 nM
OVCAR-8
  GI50: 1550 nM
SK-OV-3
  GI50: 4470 nM
ACHN
  GI50: 3020 nM
CAKI-1
  GI50: 2190 nM
RXF 393
  GI50: 1620 nM
SN12C
  GI50: 2820 nM
NCI/ADR-RES
  GI50: 11000 nM
MDA-MB-231
  GI50: 2090 nM
Hs-578T
  GI50: 2750 nM
BT-549
  GI50: 1120 nM
T47D
  GI50: 1950 nM
A-375 [2]
  Activity: 15.1%
A-375 [3]
  Activity: 73.34%
A-375 [4]
  Activity: 6.15%
A-375 [5]
  Activity: 5.41%
A-375 [6]
  Activity: 88.44%

## COc1cc(-c2nc3ccccc3s2)ccc1OCCCCCOc1cc2c(cc1OC)C(=O)N1CCC[C@H]1C=N2
CCRF-CEM
  GI50: 21.9 nM
HL-60
  GI50: 33.1 nM
K562
  GI50: 20.4 nM
MOLT-4
  GI50: 43.6 nM
[1]
  GI50: 74.1 nM
SR
  GI50: 17.4 nM
A549
  GI50: 240 nM
EKVX
  GI50: 204 nM
HOP-62
  GI50: 45.7 nM
HOP-92
  GI50: 44.7 nM
NCI-H322M
  GI50: 302 nM
NCI-H522
  GI50: 41.7 nM
COLO 205
  GI50: 60.3 nM
HCC 2998
  GI50: 126 nM
HCT-116
  GI50: 38.9 nM
HCT-15
  GI50: 224 nM
SW-620
  GI50: 56.2 nM
SF-268
  GI50: 347 nM
SF-539
  GI50: 39.8 nM
SNB-75
  GI50: 145 nM
LOX IMVI
  GI50: 18.2 nM
Malme-3M
  GI50: 145 nM
M14
  GI50: 39.8 nM
SK-MEL-5
  GI50: 24.6 nM
UACC-257
  GI50: 186 nM
UACC-62
  GI50: 81.3 nM
OVCAR-3
  GI50: 97.7 nM
OVCAR-4
  GI50: 288 nM
OVCAR-5
  GI50: 70.8 nM
OVCAR-8
  GI50: 141 nM
SK-OV-3
  GI50: 178 nM
ACHN
  GI50: 53.7 nM
CAKI-1
  GI50: 117 nM
RXF 393
  GI50: 51.3 nM
SN12C
  GI50: 200 nM
NCI/ADR-RES
  GI50: 269 nM
MDA-MB-231
  GI50: 89.1 nM
Hs-578T
  GI50: 141 nM
BT-549
  GI50: 21.9 nM
T47D
  GI50: 14.1 nM
A-375 [2]
  Activity: 26.75%
A-375 [3]
  Activity: 67.04%
A-375 [4]
  Activity: 3.11%
A-375 [5]
  Activity: 3.1%
A-375 [6]
  Activity: 93.79%

## COc1cc(-c2nc3ccccc3s2)ccc1OCCCCOc1cc2c(cc1OC)C(=O)N1CCC[C@H]1C=N2
CCRF-CEM
  GI50: 339 nM
HL-60
  GI50: 513 nM
K562
  GI50: 339 nM
MOLT-4
  GI50: 676 nM
[1]
  GI50: 309 nM
SR
  GI50: 295 nM
A549
  GI50: 2690 nM
EKVX
  GI50: 1740 nM
HOP-62
  GI50: 1410 nM
HOP-92
  GI50: 263 nM
NCI-H322M
  GI50: 2570 nM
NCI-H522
  GI50: 550 nM
COLO 205
  GI50: 692 nM
HCC 2998
  GI50: 646 nM
HCT-116
  GI50: 525 nM
HCT-15
  GI50: 1320 nM
SW-620
  GI50: 794 nM
SF-268
  GI50: 1230 nM
SF-539
  GI50: 537 nM
SNB-75
  GI50: 1230 nM
LOX IMVI
  GI50: 724 nM
Malme-3M
  GI50: 1550 nM
M14
  GI50: 1230 nM
SK-MEL-5
  GI50: 407 nM
UACC-257
  GI50: 2190 nM
UACC-62
  GI50: 1120 nM
OVCAR-3
  GI50: 724 nM
OVCAR-4
  GI50: 1620 nM
OVCAR-5
  GI50: 501 nM
OVCAR-8
  GI50: 1780 nM
SK-OV-3
  GI50: 2400 nM
ACHN
  GI50: 776 nM
CAKI-1
  GI50: 575 nM
RXF 393
  GI50: 240 nM
SN12C
  GI50: 955 nM
NCI/ADR-RES
  GI50: 1910 nM
MDA-MB-231
  GI50: 525 nM
Hs-578T
  GI50: 1020 nM
BT-549
  GI50: 282 nM
T47D
  GI50: 257 nM
A-375 [2]
  Activity: 20.86%
A-375 [3]
  Activity: 69.69%
A-375 [4]
  Activity: 5%
A-375 [5]
  Activity: 4.45%
A-375 [6]
  Activity: 90.55%
